The structures appear in SMILES notation.

This series in a line: Toxicity liver stage against HepG2, at 10uM. Format: cell-based. Details: test concentration 10 uM, cell line HepG2-A16-CD81EGFP. The note with it: human, HepG2-A16-CD81EGFP cells; read-out: INHIBITION
In short, it runs like this: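 Uninfected HepG2-A16-CD81EGFP cells, 3 × 10^3 per well, 1536-well, plated on prespotted compound at 10 μM final, parasite-free screening media added to match infected plates; puromycin 10 μM positive, DMSO 0.5% negative; run in parallel with 48 h PbLuc assay at 37 °C, 5% CO2; viability by CellTiter-Glo luminescence, normalized to controls.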
For the compound `NC(=O)Cn1cnc2nc3n(c2c1=O)CCC3`, the cytotoxicity at 10 µM was found to be 2.96%.

Regarding `Cn1ccnc1CN1C[C@H]2CN(S(=O)(=O)c3ccccc3)CCN2C1=O`, the cytotoxicity at 10 µM worked out at 8.36%.

For the compound `CC(C)(C)c1c[nH]c([C@@H]2COCCN2C2CCCCC2)n1`, the cytotoxicity at 10 µM is -1.6%.

For the compound `CC1CCN(c2ccc(=O)n(CC(=O)N(C)Cc3ccccc3)n2)CC1`, the cytotoxicity at 10 µM was 4.84%.

With `CCC(=O)N1CC[C@H]2C(=O)N(Cc3ccc(OC)cc3)CCO[C@H]2C1`, the cytotoxicity at 10 µM is -114%.

For `Cc1cccc(CN2CC3C[C@]3(NC(=O)c3ccoc3)C2)n1` (stereo partly drawn), the cytotoxicity at 10 µM is -147%.

As for `Cn1cncc1CN1CCC2(CC1)CCN2c1ncccn1`, the cytotoxicity at 10 µM came to 9.61%.

Turning to `COc1cccc(CC(=O)N2CCc3nc(C(N)=O)sc3CC2)c1`, the cytotoxicity at 10 µM worked out at 9.94%.

`Fc1cnc(N2CCOCC3(CCCNC3)C2)nc1` (stereo not drawn): the cytotoxicity at 10 µM was -5.36%.

On to `Cc1ccccc1C(=O)N1CCCn2nnc(Cn3cccn3)c2C1`, for which the cytotoxicity at 10 µM was determined as 9.94%.

On to `COc1cccc(-n2nc(C(C)=O)c(C(C)=O)c2C)c1`, for which the cytotoxicity at 10 µM is 9.51%.

Take `COCCO[C@@H]1C[C@H]2CN(C(=O)c3ccc(C)nc3)CCN2C1`: the cytotoxicity at 10 µM was -2.2%.

For `CC(C)C(=O)N1CCC(C)(c2cc[nH]n2)CC1`, the cytotoxicity at 10 µM worked out at 1.96%.

For the compound `CCOC(=O)C1(O)CCN(C(=O)Nc2cccc(F)c2)CC1`, the cytotoxicity at 10 µM was -144%.

Consider `CCc1ocnc1C(=O)N1CCOCC1CC(=O)c1ccccc1` (stereo not drawn), for which the cytotoxicity at 10 µM was 5.92%.

As for `Cc1cc(C(=O)Nc2ccc(OCC3CCOCC3)cc2)[nH]n1`, the cytotoxicity at 10 µM is -7.04%.

For the compound `CCc1n[nH]c(C2CN(Cc3csc(COC)n3)CCO2)n1` (stereo not drawn), the cytotoxicity at 10 µM amounted to 0.753%.

As to `Cc1ccc(N2CCCC3(CCN(C(=O)C4CC4)C3)C2)nn1` (stereo not drawn), the cytotoxicity at 10 µM was -109%.

For the compound `CCCc1nc(C)cc(NCCc2nnc(N)s2)n1`, the cytotoxicity at 10 µM amounted to 3.07%.

For `COC(=O)[C@H]1C[C@@H](O)CCN1S(=O)(=O)c1cc(Cl)ccc1OC`, the cytotoxicity at 10 µM is 5.1%.

Consider `CCc1ccc(CN2CCC(CNC(=O)c3ccc(C)nc3)C2)nc1` (stereo not drawn), for which the cytotoxicity at 10 µM is 7.78%.

With `O=C(Cc1ccccc1C(F)(F)F)N1CCC2(CC1)[C@H](O)C[C@@H]2O`, the cytotoxicity at 10 µM is -4.87%.

In the case of `CN1C[C@@H](n2cnc(-c3ccccc3)c2-c2nccn2C)C[C@H]1C(=O)O`, the cytotoxicity at 10 µM was -0.338%.

For the compound `Cc1cc(C(=O)N2CCC(C)CC2)ccc1NS(C)(=O)=O`, the cytotoxicity at 10 µM was determined as 3.09%.

Take `Cc1c(C(=O)NCC2CCN(Cc3c[nH]cn3)C2)[nH]c2ccccc12` (stereo not drawn): the cytotoxicity at 10 µM was -9.8%.

In the case of `CN1CCN(Cc2nnc(C3CCN(CC4CC4)CC3)n2C)CC1`, the cytotoxicity at 10 µM was -13.6%.

Turning to `c1cnc(-c2nc(CN3CCCC(N4CCCC4)C3)cs2)nc1` (stereo not drawn), the cytotoxicity at 10 µM was -12%.

Take `COc1c(C2CCCN2C(=O)c2ccc3c(c2)OCO3)c(C)nn1C` (stereo not drawn): the cytotoxicity at 10 µM is -13.4%.

Consider `CC(C)c1nc(CNCC2CCCN2c2cccnn2)cs1` (stereo not drawn), for which the cytotoxicity at 10 µM was -4.84%.

As to `Cc1cnn(CC2CCCN2C(=O)c2cccc(-n3ccc(C)n3)c2)c1` (stereo not drawn), the cytotoxicity at 10 µM is -19.2%.

For the compound `CC(C)(C)c1nc(CN2CCC(c3ccnn3CCO)CC2)no1`, the cytotoxicity at 10 µM is -5.22%.

Regarding `Cc1cccnc1CNC(=O)N(CCCO)C1CCc2ccccc21` (stereo not drawn), the cytotoxicity at 10 µM was -11.4%.

Turning to `CCN(CC)CC1CN(Cc2cccc(C#N)c2)Cc2nccn2C1` (stereo not drawn), the cytotoxicity at 10 µM was -127%.

Turning to `Cc1ccc(N2CC3(COCCN(Cc4nccs4)C3)OCC2=O)s1` (stereo not drawn), the cytotoxicity at 10 µM is -13.5%.

Turning to `Cc1ccnc(OC[C@@]23CCO[C@@H]2CCN(C2CCC2)C3)n1`, the cytotoxicity at 10 µM amounted to 8.01%.

As for `O=C(c1ccncc1)N1CCC2(CC1)C(=O)Nc1ccccc12`, the cytotoxicity at 10 µM is -146%.

As to `Cn1cc(CN2CC[C@@H]3[C@@H](CO[C@H]3CNC(=O)c3ccco3)C2)cn1`, the cytotoxicity at 10 µM is -142%.

For `CCN1C(=O)[C@H]2CN(CC(C)C)C[C@H]2C12CCN(C(=O)NC(C)C)CC2`, the cytotoxicity at 10 µM was 4.89%.

(Values after ChEMBL document CHEMBL4513216, “Probing the Open Global Health Chemical Diversity Library for Multistage-Active Starting Points for Next-Generation Antimalarials” (ACS Infect Dis, 2020).)
